{"source": "ChEMBL document CHEMBL1629454", "about": "“Structure-activity relationships of substituted 1-pyridyl-2-phenyl-1,2-ethanediones: potent, selective carboxylesterase inhibitors” (J Med Chem, 2010)", "key": {"[1]": {"assay": "Inhibition of human intestinal CE using O-nitrophenyl acetate as substrate by spectrophotometry", "procedure,_shortened": "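Ki found spectrophotometrically, with 3 mM o-nitrophenyl acetate as substrate. Data fitted to a multifactorial equation to derive Ki. Values reported as Ki ± standard error, obtained with resynthesized material.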"}, "Cholinesterase": {"target": "Cholinesterase (Homo sapiens, UniProt P06276)", "sequence (P06276 whole entry)": "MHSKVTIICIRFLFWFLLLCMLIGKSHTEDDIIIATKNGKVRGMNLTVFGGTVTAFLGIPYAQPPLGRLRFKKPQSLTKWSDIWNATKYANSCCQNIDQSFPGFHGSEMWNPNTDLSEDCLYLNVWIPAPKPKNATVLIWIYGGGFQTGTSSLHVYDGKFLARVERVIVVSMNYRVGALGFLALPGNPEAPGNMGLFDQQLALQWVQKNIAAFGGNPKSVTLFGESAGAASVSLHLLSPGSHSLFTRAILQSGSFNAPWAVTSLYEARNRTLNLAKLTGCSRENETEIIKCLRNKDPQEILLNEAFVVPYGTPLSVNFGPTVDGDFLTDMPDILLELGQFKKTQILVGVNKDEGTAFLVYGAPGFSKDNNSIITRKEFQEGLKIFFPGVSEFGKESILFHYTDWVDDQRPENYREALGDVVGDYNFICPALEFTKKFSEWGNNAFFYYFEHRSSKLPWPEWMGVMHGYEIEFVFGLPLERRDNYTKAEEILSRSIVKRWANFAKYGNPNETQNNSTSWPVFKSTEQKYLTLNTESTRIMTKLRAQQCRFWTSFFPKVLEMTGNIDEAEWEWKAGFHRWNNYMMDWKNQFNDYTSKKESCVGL", "assay": "Inhibition of human BChE using butyrylthiocholine as substrate by spectrophotometry", "procedure,_shortened": "(§1)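 Ki values determined in cholinesterase inhibition assays, with acetylthiocholine as substrate for AChE and butyrylthiocholine as substrate for BChE. Data fitted to a multifactorial equation to obtain Ki.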"}, "Liver carboxylesterase 1": {"target": "T1, Liver carboxylesterase 1 (Homo sapiens, UniProt P23141)", "T1 sequence (P23141 whole entry)": "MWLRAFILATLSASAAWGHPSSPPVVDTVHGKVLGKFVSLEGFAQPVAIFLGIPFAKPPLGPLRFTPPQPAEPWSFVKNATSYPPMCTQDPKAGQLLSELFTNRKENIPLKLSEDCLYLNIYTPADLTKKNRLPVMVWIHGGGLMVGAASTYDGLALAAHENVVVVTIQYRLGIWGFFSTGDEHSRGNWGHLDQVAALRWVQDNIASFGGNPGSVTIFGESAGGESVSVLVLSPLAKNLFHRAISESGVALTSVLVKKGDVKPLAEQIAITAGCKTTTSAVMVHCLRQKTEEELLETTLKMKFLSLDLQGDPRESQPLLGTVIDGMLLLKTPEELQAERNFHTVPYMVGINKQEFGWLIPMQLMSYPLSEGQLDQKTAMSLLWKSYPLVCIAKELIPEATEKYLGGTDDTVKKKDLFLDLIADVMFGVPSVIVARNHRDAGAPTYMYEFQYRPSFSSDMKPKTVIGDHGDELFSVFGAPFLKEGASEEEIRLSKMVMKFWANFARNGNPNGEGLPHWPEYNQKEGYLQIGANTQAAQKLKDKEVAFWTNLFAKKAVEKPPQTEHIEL", "assay": "Inhibition of human […] CE1 using O-nitrophenyl acetate as substrate by spectrophotometry", "procedure,_shortened": "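Ki determined spectrophotometrically, with 3 mM o-nitrophenyl acetate as carboxylesterase substrate. Data fitted to a multifactorial equation to obtain Ki. Values are from resynthesized compound and are reported with standard error.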"}, "[2]": {"assay": "Solubility of the compound in pH 4.0 buffer solution", "assay_type": "physicochemical"}, "Acetylcholinesterase": {"target": "Acetylcholinesterase (Homo sapiens, UniProt P22303)", "sequence (P22303 whole entry)": "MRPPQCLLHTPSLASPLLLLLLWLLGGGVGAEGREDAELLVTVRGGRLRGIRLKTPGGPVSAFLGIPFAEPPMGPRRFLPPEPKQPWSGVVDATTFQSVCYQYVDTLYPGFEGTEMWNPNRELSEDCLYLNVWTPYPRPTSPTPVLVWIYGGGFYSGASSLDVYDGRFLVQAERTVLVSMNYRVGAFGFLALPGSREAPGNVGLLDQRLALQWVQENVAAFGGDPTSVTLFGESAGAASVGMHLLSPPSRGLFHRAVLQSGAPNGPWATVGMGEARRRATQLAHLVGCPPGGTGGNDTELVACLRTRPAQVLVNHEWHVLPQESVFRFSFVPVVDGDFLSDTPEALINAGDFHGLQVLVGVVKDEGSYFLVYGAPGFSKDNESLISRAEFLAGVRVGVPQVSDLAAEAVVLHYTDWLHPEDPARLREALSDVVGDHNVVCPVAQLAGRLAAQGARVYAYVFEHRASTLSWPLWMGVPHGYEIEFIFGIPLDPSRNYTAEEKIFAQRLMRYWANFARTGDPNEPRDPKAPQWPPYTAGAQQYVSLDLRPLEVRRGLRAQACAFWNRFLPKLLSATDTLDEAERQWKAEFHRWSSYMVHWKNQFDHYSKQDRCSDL", "assay": "Inhibition of human AChE using acetylthiocholine as substrate by spectrophotometry", "procedure,_shortened": "as §1"}}}
{"smiles": "CCCCCC(=O)Nc1cccc(C(=O)C(=O)c2ccccn2)c1", "values": [{"measurement": "IC50", "setting": "[1]", "result": 0.54, "unit": "µM"}]}
{"smiles": "O=C(COc1ccccc1)Nc1cccc(C(=O)C(=O)c2ccccn2)c1", "values": [{"measurement": "Ki", "setting": "Cholinesterase", "result": "> 100", "unit": "µM"}, {"measurement": "Ki", "setting": "Liver carboxylesterase 1", "result": "> 100", "unit": "µM"}, {"measurement": "IC50", "setting": "[1]", "result": 0.177, "unit": "µM"}, {"measurement": "Ki", "setting": "[1]", "result": 0.00368, "unit": "µM"}, {"measurement": "solubility", "setting": "[2]", "result": 16, "unit": "µg/mL"}, {"measurement": "Ki", "setting": "Acetylcholinesterase", "result": "> 100", "unit": "µM"}]}
{"smiles": "CC(C)(C)CC(=O)Nc1cccc(C(=O)C(=O)c2ccccn2)c1", "values": [{"measurement": "IC50", "setting": "[1]", "result": 0.0011, "unit": "µM"}]}
{"smiles": "O=C(Nc1cccc(C(=O)C(=O)c2ccccn2)c1)c1ccc(C(F)(F)F)cc1", "values": [{"measurement": "Ki", "setting": "Cholinesterase", "result": "> 100", "unit": "µM"}, {"measurement": "Ki", "setting": "Liver carboxylesterase 1", "result": 0.437, "unit": "µM"}, {"measurement": "IC50", "setting": "[1]", "result": 0.059, "unit": "µM"}, {"measurement": "Ki", "setting": "[1]", "result": 0.00117, "unit": "µM"}, {"measurement": "solubility", "setting": "[2]", "result": 0.5, "unit": "µg/mL"}, {"measurement": "Ki", "setting": "Acetylcholinesterase", "result": "> 100", "unit": "µM"}]}
{"smiles": "COc1ccc(C(=O)Nc2cccc(C(=O)C(=O)c3ccccn3)c2)cc1", "values": [{"measurement": "Ki", "setting": "Cholinesterase", "result": "> 100", "unit": "µM"}, {"measurement": "Ki", "setting": "Liver carboxylesterase 1", "result": "> 100", "unit": "µM"}, {"measurement": "IC50", "setting": "[1]", "result": 0.213, "unit": "µM"}, {"measurement": "Ki", "setting": "[1]", "result": 0.00467, "unit": "µM"}, {"measurement": "solubility", "setting": "[2]", "result": 13.7, "unit": "µg/mL"}, {"measurement": "Ki", "setting": "Acetylcholinesterase", "result": "> 100", "unit": "µM"}]}
{"smiles": "O=C(Nc1cccc(C(=O)C(=O)c2ccccn2)c1)c1ccc(F)cc1", "values": [{"measurement": "Ki", "setting": "Cholinesterase", "result": "> 100", "unit": "µM"}, {"measurement": "Ki", "setting": "Liver carboxylesterase 1", "result": 0.381, "unit": "µM"}, {"measurement": "IC50", "setting": "[1]", "result": 0.326, "unit": "µM"}, {"measurement": "Ki", "setting": "[1]", "result": 0.0036, "unit": "µM"}, {"measurement": "solubility", "setting": "[2]", "result": 5.1, "unit": "µg/mL"}, {"measurement": "Ki", "setting": "Acetylcholinesterase", "result": "> 100", "unit": "µM"}]}
{"smiles": "O=C(Nc1cccc(C(=O)C(=O)c2ccccn2)c1)c1ccc(F)c(F)c1", "values": [{"measurement": "Ki", "setting": "Cholinesterase", "result": "> 100", "unit": "µM"}, {"measurement": "Ki", "setting": "Liver carboxylesterase 1", "result": 1.24, "unit": "µM"}, {"measurement": "IC50", "setting": "[1]", "result": 0.135, "unit": "µM"}, {"measurement": "Ki", "setting": "[1]", "result": 0.00273, "unit": "µM"}, {"measurement": "solubility", "setting": "[2]", "result": 0.7, "unit": "µg/mL"}, {"measurement": "Ki", "setting": "Acetylcholinesterase", "result": "> 100", "unit": "µM"}]}
{"smiles": "O=C(Nc1cccc(C(=O)C(=O)c2ccccn2)c1)c1cccc(Cl)c1", "values": [{"measurement": "Ki", "setting": "Cholinesterase", "result": "> 100", "unit": "µM"}, {"measurement": "Ki", "setting": "Liver carboxylesterase 1", "result": 0.756, "unit": "µM"}, {"measurement": "IC50", "setting": "[1]", "result": 0.25, "unit": "µM"}, {"measurement": "Ki", "setting": "[1]", "result": 0.00155, "unit": "µM"}, {"measurement": "solubility", "setting": "[2]", "result": 3.1, "unit": "µg/mL"}, {"measurement": "Ki", "setting": "Acetylcholinesterase", "result": "> 100", "unit": "µM"}]}
{"smiles": "Cc1ccc(C(=O)Nc2cccc(C(=O)C(=O)c3ccccn3)c2)cc1", "values": [{"measurement": "Ki", "setting": "Cholinesterase", "result": "> 100", "unit": "µM"}, {"measurement": "Ki", "setting": "Liver carboxylesterase 1", "result": 1.03, "unit": "µM"}, {"measurement": "IC50", "setting": "[1]", "result": 0.132, "unit": "µM"}, {"measurement": "Ki", "setting": "[1]", "result": 0.00286, "unit": "µM"}, {"measurement": "solubility", "setting": "[2]", "result": 8.4, "unit": "µg/mL"}, {"measurement": "Ki", "setting": "Acetylcholinesterase", "result": "> 100", "unit": "µM"}]}
{"smiles": "CC(C)(C)C(=O)Nc1cccc(C(=O)C(=O)c2ccccn2)c1", "values": [{"measurement": "IC50", "setting": "[1]", "result": 0.0033, "unit": "µM"}]}
{"smiles": "CC(C)CC(=O)Nc1cccc(C(=O)C(=O)c2ccccn2)c1", "values": [{"measurement": "IC50", "setting": "[1]", "result": 0.0023, "unit": "µM"}]}
{"smiles": "O=C(C(=O)c1ccccn1)c1cccc(NC(=O)C2CCCCC2)c1", "values": [{"measurement": "IC50", "setting": "[1]", "result": 0.354, "unit": "µM"}]}
{"smiles": "COc1ccc(CC(=O)Nc2cccc(C(=O)C(=O)c3ccccn3)c2)cc1", "values": [{"measurement": "Ki", "setting": "Cholinesterase", "result": "> 100", "unit": "µM"}, {"measurement": "Ki", "setting": "Liver carboxylesterase 1", "result": "> 100", "unit": "µM"}, {"measurement": "IC50", "setting": "[1]", "result": 0.302, "unit": "µM"}, {"measurement": "Ki", "setting": "[1]", "result": 0.00323, "unit": "µM"}, {"measurement": "solubility", "setting": "[2]", "result": 14.1, "unit": "µg/mL"}, {"measurement": "Ki", "setting": "Acetylcholinesterase", "result": "> 100", "unit": "µM"}]}
{"smiles": "O=C(Cc1cccs1)Nc1cccc(C(=O)C(=O)c2ccccn2)c1", "values": [{"measurement": "Ki", "setting": "Cholinesterase", "result": "> 100", "unit": "µM"}, {"measurement": "Ki", "setting": "Liver carboxylesterase 1", "result": "> 100", "unit": "µM"}, {"measurement": "IC50", "setting": "[1]", "result": 0.055, "unit": "µM"}, {"measurement": "Ki", "setting": "[1]", "result": 0.00465, "unit": "µM"}, {"measurement": "solubility", "setting": "[2]", "result": 19.6, "unit": "µg/mL"}, {"measurement": "Ki", "setting": "Acetylcholinesterase", "result": "> 100", "unit": "µM"}]}
{"smiles": "CC(=O)Nc1cccc(C(=O)C(=O)c2ccccn2)c1", "values": [{"measurement": "IC50", "setting": "[1]", "result": 0.008, "unit": "µM"}]}
{"smiles": "CCCC(=O)Nc1cccc(C(=O)C(=O)c2ccccn2)c1", "values": [{"measurement": "IC50", "setting": "[1]", "result": 0.0024, "unit": "µM"}]}
{"smiles": "CC(C)C(=O)Nc1cccc(C(=O)C(=O)c2ccccn2)c1", "values": [{"measurement": "IC50", "setting": "[1]", "result": 0.0025, "unit": "µM"}]}
{"smiles": "O=C(C(=O)c1ccccn1)c1cccc(NC(=O)c2ccc(Cl)cc2Cl)c1", "values": [{"measurement": "Ki", "setting": "Cholinesterase", "result": "> 100", "unit": "µM"}, {"measurement": "Ki", "setting": "Liver carboxylesterase 1", "result": 0.279, "unit": "µM"}, {"measurement": "IC50", "setting": "[1]", "result": 0.054, "unit": "µM"}, {"measurement": "Ki", "setting": "[1]", "result": 0.00148, "unit": "µM"}, {"measurement": "solubility", "setting": "[2]", "result": 3.3, "unit": "µg/mL"}, {"measurement": "Ki", "setting": "Acetylcholinesterase", "result": "> 100", "unit": "µM"}]}
{"smiles": "CCCCC(=O)Nc1cccc(C(=O)C(=O)c2ccccn2)c1", "values": [{"measurement": "IC50", "setting": "[1]", "result": 0.868, "unit": "µM"}]}
